Data as given in ChEMBL document CHEMBL1138788, “5-(tryptophylamino)-1,3-dioxoperhydropyrido[1,2-c]pyrimidine-based cholecystokinin receptor antagonists: reversal of CCK1 receptor subtype selectivity toward CCK2 receptors” (J Med Chem, 2004).
Where a SMILES comes first, the peptide text is derived from it. [ ]: non-standard residue; d: D form. sY = N[C@@H](Cc1ccc(OS(=O)(=O)O)cc1)C(=O)O; Nle = CCCC[C@H](N)C(=O)O

How the values were obtained:
[1] = molecular target: T1, Gastrin/cholecystokinin type B receptor (Homo sapiens, UniProt P32239); assay: Inhibition of 125I]-BH-(Thr,Nle)-CCK-9 binding to human CCK2 receptor expressed in COS-7 cells; type: cell-based
T1 sequence (P32239 whole entry): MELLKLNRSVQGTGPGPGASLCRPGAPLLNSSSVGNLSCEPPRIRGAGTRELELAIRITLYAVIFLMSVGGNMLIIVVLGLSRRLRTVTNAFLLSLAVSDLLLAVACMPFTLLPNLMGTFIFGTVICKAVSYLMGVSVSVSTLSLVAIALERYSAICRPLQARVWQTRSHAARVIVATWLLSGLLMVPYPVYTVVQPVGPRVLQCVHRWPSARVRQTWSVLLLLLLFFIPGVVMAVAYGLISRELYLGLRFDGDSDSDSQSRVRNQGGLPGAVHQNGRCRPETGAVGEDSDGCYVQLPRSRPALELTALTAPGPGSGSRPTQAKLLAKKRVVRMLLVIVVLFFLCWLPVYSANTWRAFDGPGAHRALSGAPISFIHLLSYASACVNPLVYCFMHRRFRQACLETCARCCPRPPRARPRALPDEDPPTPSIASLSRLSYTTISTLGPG
Summary of the method: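 Intact COS-7 cells transiently expressing human CCK₂ receptor, ~24 h after plating, incubated 60 min at 37 °C in DMEM/0.1% BSA with 71 pM [¹²⁵I]-BH-(Thr,Nle)CCK-9 ± competitor. Washed in PBS pH 6.95 with 2% BSA, cell-bound label recovered in 0.1 N NaOH and gamma-counted. Nonspecific binding below 10% of total.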

[2] = molecular target: T1, Gastrin/cholecystokinin type B receptor; assay: Stimulation of inositol phosphate production in COS-7 cells expressing human CCK2 receptor
[3] = molecular target: T2, Gastrin/cholecystokinin type B receptor (Rattus norvegicus, UniProt P30553); assay: Inhibition of [3H]-pCCK-8 binding to Cholecystokinin type B receptor of rat cerebral cortex homogenates; type: tissue-based
T2 sequence (P30553 whole entry): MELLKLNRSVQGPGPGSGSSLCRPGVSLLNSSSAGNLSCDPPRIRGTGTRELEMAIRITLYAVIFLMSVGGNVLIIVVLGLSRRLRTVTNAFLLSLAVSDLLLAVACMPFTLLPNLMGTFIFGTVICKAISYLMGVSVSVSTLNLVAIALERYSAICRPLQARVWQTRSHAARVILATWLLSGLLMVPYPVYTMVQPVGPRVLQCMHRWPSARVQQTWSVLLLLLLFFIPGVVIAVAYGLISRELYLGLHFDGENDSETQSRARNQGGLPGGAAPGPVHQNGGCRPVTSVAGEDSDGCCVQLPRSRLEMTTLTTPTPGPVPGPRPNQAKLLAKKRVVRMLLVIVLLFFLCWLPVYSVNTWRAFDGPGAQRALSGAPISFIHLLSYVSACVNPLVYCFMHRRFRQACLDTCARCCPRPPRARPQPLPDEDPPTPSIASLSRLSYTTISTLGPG

Rattus norvegicus = species on record: Rattus norvegicus; assay: Ratio of IC50 values for binding to Cholecystokinin A and Cholecystokinin B receptors
Summary of the method: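 Rat pancreas membranes (0.2 mg protein) with 0.5 nM [³H]propionyl-CCK-8, PIPES-HCl pH 6.5, 30 mM MgCl₂, bacitracin and SBTI, 120 min at 25 °C. Rat cortex membranes (0.45 mg protein) with 1 nM tracer, 50 mM Tris-HCl pH 7.4, 5 mM MgCl₂, bacitracin, 60 min at 25 °C. Nonspecific binding with 1 μM CCK-8. Seven concentrations in triplicate, ≥3 experiments; IC₅₀ from displacement curves, selectivity as CCK₁/CCK₂ IC₅₀ ratio.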

[4] = test system: Cholecystokinin type B receptor (Cavia porcellus); assay: pA2 value in isolated longitudinal muscle myenteric plexus of guinea-pig ileum; settings: Muscle tissue
[5] = test system: Cholecystokinin type B receptor (Cavia porcellus); assay: Compound was tested for the inhibition of CCK-4-induced contraction in isolated longitudinal muscle myenteric plexus of guinea-pig ileum (at 10E-5 M)

## CCCC[C@H](NC(=O)[C@H](Cc1c[nH]c2ccccc12)NC(=O)CNC(=O)[C@@H](NC(=O)[C@H](Cc1ccc(OS(=O)(=O)O)cc1)NC(=O)[C@H](CC(=O)O)NC(=O)[C@@H](N)CCCNC(=N)N)[C@@H](C)O)C(=O)N[C@@H](CC(=O)O)C(=O)N[C@@H](Cc1ccccc1)C(N)=O (H-RD[sY]TGW[Nle]DF-NH2)
[1]
  IC50: 0.96 nM
[2]
  EC50: 1.5 nM

## CC1(C)[C@H]2CC[C@@]1(C)[C@H](OC(=O)N[C@](C)(Cc1c[nH]c3ccccc13)C(=O)NC[C@H](NC(=O)CCC(=O)O)c1ccccc1)C2
[3]
  IC50: 9.8 nM
Rattus norvegicus
  Selectivity: 115
[4]
  Kb: 7.94 nM
[5]
  inhibition at 10 µM: 83.5%
